{
  "source": "ChEMBL document CHEMBL3112586",
  "about": "“Synthesis of neolignans as microtubule stabilisers” (Bioorg Med Chem, 2014)",
  "key": {"[1]": {"test_system": "Mus musculus", "experiment": "Toxicity in Swiss albino mouse assessed as change in triglyceride level at 300 mg/kg, po (reference value: 121.45 +/- 24.02 mg/dL)", "format": "organism-based", "parameters": "dose 300 mg/kg, route oral", "settings": "in vivo"}, "[2]": {"test_system": "Mus musculus", "experiment": "Toxicity in Swiss albino mouse assessed as change in SGPT level at 1000 mg/kg, po (reference value: 12.28 +/- 3.73 U/L)", "format": "organism-based", "parameters": "dose 1000 mg/kg, route oral", "settings": "in vivo"}, "[3]": {"molecular_target": "T1, Tubulin (Homo sapiens) (UniProt P68371+Q9H4B7+P0DPH7+P68366+Q13509+Q71U36+P04350+Q3ZCM7+P07437+P68363+Q9BQE3+Q6PEY2+Q13885+Q9BVA1+Q9BUF5)", "experiment": "Induction of tubulin polymerization (unknown origin) at 10 to 40 uM measured every min for 1 hr in presence of PDT", "format": "protein-complex assay", "in_short": "(§1)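 Tubulin 3 mg/mL in 80 mM PIPES pH 6.9, 2 mM MgCl2, 0.5 mM EGTA, 1 mM GTP, 15% glycerol at 37 °C with test compounds at varied concentrations; turbidity at 340 nm read every min for 1 h; podophyllotoxin inhibitor and paclitaxel stabiliser references, DMSO negative control.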"}, "[4]": {"test_system": "MCF7", "experiment": "Cell cycle arrest in human MCF7 cells assessed as decrease in S phase at 5 to 30 uM after 24 hrs by propidium iodide staining-based FACS analysis relative to untreated control", "format": "functional", "in_short": "(§2)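 MCF-7 in DMEM, 10% FBS, 37 °C, 5% CO2; treated 24 h, harvested, washed cold PBS, resuspended 2 × 10⁶ cells/ml, fixed absolute ethanol, RNase A treated, propidium iodide (50 µg/mL) 30 min room temperature; DNA content by flow cytometry; phase distribution versus untreated control.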"}, "[5]": {"test_system": "MCF7", "experiment": "Cell cycle arrest in human MCF7 cells assessed as accumulation at G2 phase at 5 to 30 uM after 24 hrs by propidium iodide staining-based FACS analysis", "format": "functional", "in_short": "as §2"}, "[6]": {"test_system": "Mus musculus", "experiment": "Toxicity in Swiss albino mouse assessed as absolute lungs weight at 5 to 1000 mg/kg, po relative to control", "format": "organism-based", "parameters": "dose 5-1000 mg/kg, route oral", "settings": "in vivo"}, "[7]": {"test_system": "Mus musculus", "experiment": "Toxicity in Swiss albino mouse assessed as change in SGOT level at 50 mg/kg, po (reference value: 25.27 +/- 1.32 U/L)", "format": "organism-based", "parameters": "dose 50 mg/kg, route oral", "settings": "in vivo"}, "[8]": {"test_system": "Mus musculus", "experiment": "Toxicity in Swiss albino mouse assessed as change in albumin level at 5 mg/kg, po (reference value: 3.35 +/- 0.51 g/dL)", "format": "organism-based", "parameters": "dose 5 mg/kg, route oral", "settings": "in vivo"}, "[9]": {"test_system": "Mus musculus", "experiment": "Toxicity in Swiss albino mouse assessed as change in total haemoglobin level at 50 mg/kg, po (reference value: 11.39 +/- 0.84 g/dL)", "format": "organism-based", "parameters": "dose 50 mg/kg, route oral", "settings": "in vivo"}, "[10]": {"test_system": "Mus musculus", "experiment": "Toxicity in Swiss albino mouse assessed as change in WBC count at 300 mg/kg, po (reference value: 14.2 +/- 7.49 X 10^3/mm'3)", "format": "organism-based", "parameters": "dose 300 mg/kg, route oral", "settings": "in vivo"}, "[11]": {"test_system": "Mus musculus", "experiment": "Toxicity in Swiss albino mouse assessed as change in serum protein level at 1000 mg/kg, po (reference value: 1.11 +/- 0.14 mg/ml)", "format": "organism-based", "parameters": "dose 1000 mg/kg, route oral", "settings": "in vivo"}, "[12]": {"test_system": "Mus musculus", "experiment": "Toxicity in Swiss albino mouse assessed as change in creatinine level at 50 mg/kg, po (reference value: 0.63 +/- 0.18 mg/dL)", "format": "organism-based", "parameters": "dose 50 mg/kg, route oral", "settings": "in vivo"}, "[13]": {"test_system": "MCF7", "experiment": "Cell cycle arrest in human MCF7 cells assessed as accumulation at G1 phase at 5 to 30 uM after 24 hrs by propidium iodide staining-based FACS analysis", "format": "functional", "in_short": "as §2"}, "[14]": {"test_system": "Mus musculus", "experiment": "Toxicity in Swiss albino mouse assessed as change in RBC count at 50 mg/kg, po (reference value: 5.43 +/- 0.27 million/mm'3)", "format": "organism-based", "parameters": "dose 50 mg/kg, route oral", "settings": "in vivo"}, "[15]": {"test_system": "Mus musculus", "experiment": "Toxicity in Swiss albino mouse assessed as change in cholesterol level at 300 mg/kg, po (reference value: 81.64 +/- 4.26 mg/dL)", "format": "organism-based", "parameters": "dose 300 mg/kg, route oral", "settings": "in vivo"}, "[16]": {"test_system": "Mus musculus", "experiment": "Toxicity in Swiss albino mouse assessed as change in total haemoglobin level at 5 mg/kg, po (reference value: 11.39 +/- 0.84 g/dL)", "format": "organism-based", "parameters": "dose 5 mg/kg, route oral", "settings": "in vivo"}, "[17]": {"test_system": "MDA-MB-231", "experiment": "Cytotoxicity against human MDA-MB-231 cells after 24 hrs by MTT assay", "format": "functional, cell-based", "settings": "MDA-MB-231, 24 h", "in_short": "(§3)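 Cells in DMEM, 10% FBS, 37 °C, 5% CO2, plated and incubated 24 h; compounds diluted in phenol-red-free DMEM with 0.5% FBS, vehicle control; after exposure, MTT (5 mg/mL stock) added 3 h, formazan dissolved in DMSO, absorbance 570 nm; IC50 derived; podophyllotoxin and tamoxifen positive controls.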"}, "[18]": {"test_system": "MCF7", "experiment": "Cell cycle arrest in human MCF7 cells assessed as accumulation at G2/M phase at 5 to 30 uM after 24 hrs by propidium iodide staining-based FACS analysis", "format": "functional", "in_short": "as §2"}, "[19]": {"test_system": "Mus musculus", "experiment": "Toxicity in Swiss albino mouse assessed as morbidity at 5 to 1000 mg/kg, po", "format": "organism-based", "parameters": "dose 5-1000 mg/kg, route oral", "settings": "in vivo", "in_short": "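Swiss albino mice (3 male, 3 female per group, 20-25 g) were given one oral dose of 5, 50, 300 or 1000 mg/kg in DMSO/0.7% carboxymethyl cellulose, or vehicle. Mortality and signs of ill health were checked hourly on the dosing day, then daily for 7 days. Checks covered skin, mucous membranes, eyes, secretions, lachrymation, pilo-erection, respiration, gait, posture and response to handling.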"}, "[20]": {"test_system": "Mus musculus", "experiment": "Toxicity in Swiss albino mouse assessed as relative kidney weight at 5 to 1000 mg/kg, po relative to control", "format": "organism-based", "parameters": "dose 5-1000 mg/kg, route oral", "settings": "in vivo", "in_short": "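One oral dose (5–1000 mg/kg; DMSO then 0.7% carboxymethyl cellulose vehicle; controls vehicle-only) was given to groups of 6 mice (3 male, 3 female). On day 7 the animals were sacrificed and necropsied for gross pathology. Absolute and relative weights of vital organs were recorded and compared with control.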"}, "[21]": {"test_system": "Mus musculus", "experiment": "Toxicity in Swiss albino mouse assessed as change in body weight at 300 mg/kg, po (reference value: 24.5 +/- 0.76 g)", "format": "organism-based", "parameters": "dose 300 mg/kg, route oral", "settings": "in vivo"}, "[22]": {"test_system": "MCF7", "experiment": "Cytotoxicity against human MCF7 cells after 48 to 72 hrs by MTT assay", "format": "functional, cell-based", "in_short": "as §3"}, "[23]": {"molecular_target": "T1, Tubulin (Homo sapiens)", "experiment": "Induction of tubulin polymerization (unknown origin) at 10 to 40 uM measured every min for 1 hr", "format": "protein-complex assay", "in_short": "as §1"}, "[24]": {"test_system": "Mus musculus", "experiment": "Toxicity in Swiss albino mouse assessed as absolute spleen weight at 5 to 1000 mg/kg, po relative to control", "format": "organism-based", "parameters": "dose 5-1000 mg/kg, route oral", "settings": "in vivo"}, "[25]": {"test_system": "Mus musculus", "experiment": "Toxicity in Swiss albino mouse assessed as change in ALKP level at 1000 mg/kg, po (reference value: 218.67 +/- 12.43 U/L)", "format": "organism-based", "parameters": "dose 1000 mg/kg, route oral", "settings": "in vivo"}, "[26]": {"test_system": "Mus musculus", "experiment": "Toxicity in Swiss albino mouse assessed as change in SGPT level at 300 mg/kg, po (reference value: 12.28 +/- 3.73 U/L)", "format": "organism-based", "parameters": "dose 300 mg/kg, route oral", "settings": "in vivo"}, "[27]": {"test_system": "Mus musculus", "experiment": "Toxicity in Swiss albino mouse assessed as change in SGPT level at 5 mg/kg, po (reference value: 12.28 +/- 3.73 U/L)", "format": "organism-based", "parameters": "dose 5 mg/kg, route oral", "settings": "in vivo"}, "[28]": {"test_system": "Mus musculus", "experiment": "Toxicity in Swiss albino mouse assessed as change in body weight at 1000 mg/kg, po (reference value: 24.5 +/- 0.76 g)", "format": "organism-based", "parameters": "dose 1000 mg/kg, route oral", "settings": "in vivo"}, "[29]": {"test_system": "Mus musculus", "experiment": "Toxicity in Swiss albino mouse assessed as change in basophil count at 5 to 1000 mg/kg, po relative to control", "format": "organism-based", "parameters": "dose 5-1000 mg/kg, route oral", "settings": "in vivo"}, "[30]": {"test_system": "Mus musculus", "experiment": "Toxicity in Swiss albino mouse assessed as change in SGOT level at 300 mg/kg, po (reference value: 25.27 +/- 1.32 U/L)", "format": "organism-based", "parameters": "dose 300 mg/kg, route oral", "settings": "in vivo"}},
  "note": "The source made the active and inactive calls. The rule behind the calls is not given here.",
  "data": [
    {"smiles": "CCOC(=O)/C=C/c1ccc(O)c(/C(=C/c2ccc(O)cc2)C(=O)OCC)c1", "values": [
      {"measurement": "Activity", "setting": "[1]", "value": 134.38, "unit": "mg/dL"},
      {"measurement": "Activity", "setting": "[2]", "value": 21.95, "unit": "U/L"},
      {"measurement": "Activity", "setting": "[3]", "value": "inactive"},
      {"measurement": "Activity", "setting": "[4]", "value": "Active"},
      {"measurement": "Activity", "setting": "[5]", "value": "Active"},
      {"measurement": "Activity", "setting": "[6]", "value": "Non-toxic"},
      {"measurement": "Activity", "setting": "[7]", "value": 34.34, "unit": "U/L"},
      {"measurement": "Activity", "setting": "[8]", "value": 3.17, "unit": "g/dL"},
      {"measurement": "Activity", "setting": "[9]", "value": 10.67, "unit": "g/dL"},
      {"measurement": "Activity", "setting": "[10]", "value": 13.76, "unit": "×10³ /mm3"},
      {"measurement": "Activity", "setting": "[11]", "value": 1.02, "unit": "mg/mL"},
      {"measurement": "Activity", "setting": "[12]", "value": 1.45, "unit": "mg/dL"},
      {"measurement": "Activity", "setting": "[13]", "value": "inactive"},
      {"measurement": "Activity", "setting": "[14]", "value": 5.58, "unit": "million/mm3"},
      {"measurement": "Activity", "setting": "[15]", "value": 77.65, "unit": "mg/dL"},
      {"measurement": "Activity", "setting": "[16]", "value": 12.35, "unit": "g/dL"},
      {"measurement": "IC50", "setting": "[17]", "value": 15, "unit": "µM"},
      {"measurement": "Activity", "setting": "[18]", "value": "Active"},
      {"measurement": "Activity", "setting": "[19]", "value": "Non-toxic"},
      {"measurement": "Activity", "setting": "[20]", "value": "Non-toxic"},
      {"measurement": "Activity", "setting": "[21]", "value": 25, "unit": "g"},
      {"measurement": "Activity", "setting": "[22]", "value": "Active"},
      {"measurement": "Activity", "setting": "[23]", "value": "Active"},
      {"measurement": "Activity", "setting": "[24]", "value": "Non-toxic"},
      {"measurement": "Activity", "setting": "[25]", "value": 143.89, "unit": "U/L"},
      {"measurement": "Activity", "setting": "[26]", "value": 15.56, "unit": "U/L"},
      {"measurement": "Activity", "setting": "[27]", "value": 13.15, "unit": "U/L"},
      {"measurement": "Activity", "setting": "[28]", "value": 26.5, "unit": "g"},
      {"measurement": "Activity", "setting": "[29]", "value": "Non-toxic"},
      {"measurement": "Activity", "setting": "[30]", "value": 37.95, "unit": "U/L"}
    ]}
  ]
}
